In ChEMBL document CHEMBL1811823, “Quinazolinone linked pyrrolo[2,1-c][1,4]benzodiazepine (PBD) conjugates: Design, synthesis and biological evaluation as potential anticancer agents” (2010):
Calls of active or inactive are those of the source. The calls are words filed in the database; no cut-off is given here.

Tests used:
T47D = assay: Growth inhibition of human T47D cells by NCI anti-cancer screening method; assay type: functional
HOP-92 = assay: Growth inhibition of human HOP92 cells by NCI anti-cancer screening method; assay type: functional
KM12 = assay: Growth inhibition of human KM12 cells by NCI anti-cancer screening method; assay type: functional
COLO 205 = assay: Growth inhibition of human COLO205 cells by NCI anti-cancer screening method; assay type: functional
IGROV-1 = assay: Growth inhibition of human IGROV1 cells by NCI anti-cancer screening method; assay type: functional
TK-10 = assay: Growth inhibition of human TK10 cells by NCI anti-cancer screening method; assay type: functional
OVCAR-8 = assay: Growth inhibition of human OVCAR8 cells by NCI anti-cancer screening method; assay type: functional
ACHN = assay: Growth inhibition of human ACHN cells by NCI anti-cancer screening method; assay type: functional
SK-MEL-28 = assay: Growth inhibition of human SK-MEL-28 cells by NCI anti-cancer screening method; assay type: functional
MDA-MB-468 = assay: Growth inhibition of human MDA-MB-468 cells by NCI anti-cancer screening method; assay type: functional
EKVX = assay: Growth inhibition of human EKVX cells by NCI anti-cancer screening method; assay type: functional
NCI-H23 = assay: Growth inhibition of human NCI-H23 cells by NCI anti-cancer screening method; assay type: functional
SNB-75 = assay: Growth inhibition of human SNB75 cells by NCI anti-cancer screening method; assay type: functional
SK-OV-3 = assay: Growth inhibition of human SKOV3 cells by NCI anti-cancer screening method; assay type: functional
UACC-257 = assay: Growth inhibition of human UACC257 cells by NCI anti-cancer screening method; assay type: functional
NCI-H460 = assay: Growth inhibition of human NCI-H460 cells by NCI anti-cancer screening method; assay type: functional
SF-539 = assay: Growth inhibition of human SF539 cells by NCI anti-cancer screening method; assay type: functional
PC-3 = assay: Growth inhibition of human PC3 cells by NCI anti-cancer screening method; assay type: functional
MDA-MB-231 = assay: Growth inhibition of human MDA-MB-231 cells by NCI anti-cancer screening method; assay type: functional
OVCAR-5 = assay: Growth inhibition of human OVCAR5 cells by NCI anti-cancer screening method; assay type: functional
U-251 = assay: Growth inhibition of human U251 cells by NCI anti-cancer screening method; assay type: functional
UACC-62 = assay: Growth inhibition of human UACC62 cells by NCI anti-cancer screening method; assay type: functional
HL-60 = assay: Growth inhibition of human HL-60(TB) cells by NCI anti-cancer screening method; assay type: functional
Outline: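 Cells grown in RPMI 1640 with 10% FBS and 2 mM L-glutamine were plated at a density set by doubling time. They were held 24 h at 37 °C in 5% CO2 before drug was added, then exposed continuously for 48 h. Cells were fixed with cold TCA (10% final) for 60 min at 4 °C and stained with 0.4% SRB. Bound dye was eluted in 10 mM Tris base and read at 540 nm. Percent growth was taken versus control wells.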

CAKI-1 = assay: Growth inhibition of human Caki1 cells by NCI anti-cancer screening method; assay type: functional
HCT-15 = assay: Growth inhibition of human HCT15 cells by NCI anti-cancer screening method; assay type: functional
SF-268 = assay: Growth inhibition of human SF268 cells by NCI anti-cancer screening method; assay type: functional
A-375 [1] = assay: Induction of apoptosis in human A375 cells assessed as sub-G1 phase accumulation at 4 uM after 24 hrs by propidium iodide staining based flow cytometry; assay type: functional
Outline: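 A375 cells (5×10^5 per 60 mm dish) were grown 24 h, then treated 24 h at 0–4 µM. Cells were harvested with trypsin-EDTA, fixed in ice-cold 70% ethanol for 30 min at 4 °C, treated with RNase A (1 mg/ml) for 30 min at 37 °C, and stained with propidium iodide. Cell-cycle distribution, including the sub-G1 fraction, was measured by flow cytometry. DMSO-exposed cells were the control.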

A-375 [2] = assay: Increase in p27 protein expression in human A375 cells at 4 uM after 24 hrs by Western blot; assay type: functional, cell-based
Outline: (§1)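 A375 cells (DMEM, 10% FCS, 37 °C, 5% CO2) were treated at 4 µM for 24 h. Lysates were loaded at 30 µg protein/lane on 12% SDS-PAGE and transferred to PVDF. Membranes were blocked 2 h in TBST, incubated with primary antibody overnight at 4 °C (p53 1:100, p27 1:500, NF-κB p65 1:500), then HRP secondary 1 h, with chemiluminescent detection. β-actin was the loading control; untreated and DMSO controls were run.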

A-375 [3] = assay: Inhibition of NF-kappaB signaling in human A375 cells at 4 uM after 24 hrs by Western blot; assay type: cell-based; outline: as §1
A-375 [4] = assay: Increase in p53 protein expression in human A375 cells at 4 uM after 24 hrs by Western blot; assay type: functional, cell-based; outline: as §1
SK-MEL-2 = assay: Growth inhibition of human SK-MEL-2 cells by NCI anti-cancer screening method; assay type: functional
786-0 = assay: Growth inhibition of human 786-0 cells by NCI anti-cancer screening method; assay type: functional
UO-31 = assay: Growth inhibition of human UO31 cells by NCI anti-cancer screening method; assay type: functional
BT-549 = assay: Growth inhibition of human BT549 cells by NCI anti-cancer screening method; assay type: functional
A-375 [5] = assay: Increase in p21 mRNA expression in human A375 cells at 4 uM after 24 hrs by RT-PCR; assay type: functional, cell-based
Outline: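 RT-PCR on RNA from A375 cells treated 24 h at 4 µM, using Bcl-2- or p21-specific primers with GAPDH as internal control. Products were visualized on 1% agarose gels stained with ethidium bromide. Untreated and DMSO-treated cells served as controls.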

Nucleic Acid = assay: Binding affinity to calf thymus DNA assessed as change in melting temperature at 20 uM at pH 7 incubated for 18 hrs at 37 degC by thermal denaturation assay; assay type: nucleic-acid assay; details: Bos taurus
Outline: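 CT-DNA (100 µM in phosphate) with 20 µM ligand, 1:5 [PBD]/[DNA], in 10 mM sodium phosphate/1 mM Na2EDTA buffer pH 7.00. Ligand added from methanol solution; incubated at 37 °C for 0 or 18 h. A260 monitored while heating 1 °C/min over 40–90 °C. Tm taken from d(A260)/dT maxima; ΔTm = Tm(DNA+PBD) − Tm(DNA alone). Values are means of at least three determinations, corrected for methanol cosolvent.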

NCI-H322M = assay: Growth inhibition of human NCI-H322M cells by NCI anti-cancer screening method; assay type: functional
NCI = assay: Growth inhibition of human RXF393 cells by NCI anti-cancer screening method; assay type: functional
SNB-19 = assay: Growth inhibition of human SNB19 cells by NCI anti-cancer screening method; assay type: functional
SW-620 = assay: Growth inhibition of human SW620 cells by NCI anti-cancer screening method; assay type: functional
HT-29 = assay: Growth inhibition of human HT-29 cells by NCI anti-cancer screening method; assay type: functional

Question: For `COc1cc2c(cc1OCCCCCOc1ccc(-n3c(C)nc4ccccc4c3=O)cc1)N=C[C@@H]1CCCN1C2=O`, which GI50 (T47D) is on record?
Answer: 0.17 µM

Question: And the GI50 (HOP-92)?
Answer: 0.35 µM

Question: What about the GI50 (KM12) of the same molecule?
Answer: 0.17 µM

Question: And the GI50 (COLO 205)?
Answer: 0.18 µM

Question: And the GI50 (IGROV-1)?
Answer: 0.18 µM

Question: And the GI50 (TK-10)?
Answer: 0.31 µM

Question: What about the GI50 (OVCAR-8) of the same molecule?
Answer: 0.34 µM

Question: And the GI50 (ACHN)?
Answer: 0.29 µM

Question: And the GI50 (SK-MEL-28)?
Answer: 0.2 µM

Question: And the GI50 (MDA-MB-468)?
Answer: 0.16 µM

Question: And the GI50 (EKVX)?
Answer: 0.87 µM

Question: And the GI50 (NCI-H23)?
Answer: 0.23 µM

Question: What about the GI50 (SNB-75) of the same molecule?
Answer: 0.38 µM

Question: And the GI50 (SK-OV-3)?
Answer: 0.43 µM

Question: And the GI50 (UACC-257)?
Answer: 0.39 µM

Question: And the GI50 (NCI-H460)?
Answer: 0.2 µM

Question: What about the GI50 (SF-539) of the same molecule?
Answer: 0.22 µM

Question: What about the GI50 (PC-3) of the same molecule?
Answer: 0.29 µM

Question: And the GI50 (MDA-MB-231)?
Answer: 0.17 µM

Question: And the GI50 (OVCAR-5)?
Answer: 0.33 µM

Question: What about the GI50 (U-251) of the same molecule?
Answer: 0.16 µM

Question: What about the GI50 (UACC-62) of the same molecule?
Answer: 0.16 µM

Question: What about the GI50 (HL-60) of the same molecule?
Answer: 0.18 µM

Question: And the GI50 (CAKI-1)?
Answer: 0.19 µM

Question: What about the GI50 (HCT-15) of the same molecule?
Answer: 1.09 µM

Question: What about the GI50 (SF-268) of the same molecule?
Answer: 0.26 µM

Question: And the Activity (A-375 [1])?
Answer: 31.52%

Question: What about the Activity (A-375 [2]) of the same molecule?
Answer: Active

Question: And the inhibition (A-375 [3])?
Answer: Active

Question: What about the Activity (A-375 [4]) of the same molecule?
Answer: Active

Question: What about the GI50 (SK-MEL-2) of the same molecule?
Answer: 0.42 µM

Question: What about the GI50 (786-0) of the same molecule?
Answer: 0.17 µM

Question: And the GI50 (UO-31)?
Answer: 0.36 µM

Question: What about the GI50 (BT-549) of the same molecule?
Answer: 0.11 µM

Question: And the Activity (A-375 [5])?
Answer: Active

Question: And the ΔTm (Nucleic Acid)?
Answer: 2.3 °C

Question: What about the GI50 (NCI-H322M) of the same molecule?
Answer: 0.26 µM

Question: What about the GI50 (NCI) of the same molecule?
Answer: 0.21 µM

Question: What about the GI50 (SNB-19) of the same molecule?
Answer: 0.28 µM

Question: And the GI50 (SW-620)?
Answer: 0.16 µM

Question: What about the GI50 (HT-29) of the same molecule?
Answer: 0.26 µM
